Measured values as given in ChEMBL document CHEMBL1124399, “Synthesis and structure-activity studies of some disubstituted phenylisoxazoles against human picornavirus” (J Med Chem, 1989).
In brackets after ≈: the same amount, converted by molar mass. Several values for one entry are separate records, joined by “and”; a condition that tells them apart may be missing. Equal values may be shown once.

Tests used:
Enterovirus [1] = assay: (§1) In vitro anti-rhinovirus activity was measured as maximum testable levels - highest concentration of compound which causes no apparent effect on the cell monolayers; format: functional; conditions: Enterovirus; read-out: MIC
Coxsackievirus [2] = assay: In vitro activity against coxsackie A- 11; format: functional
Coxsackievirus [3] = assay: In vitro activity against coxsackie A- 21; format: functional
Coxsackievirus [4] = assay: In vitro activity against coxsackie A-2; format: functional
Coxsackievirus [5] = assay: In vitro activity against coxsackie B-2; format: functional
Echovirus [6] = assay: In vitr oactivity against echovirus-3; format: functional
Echovirus [7] = assay: In vitro activity against echovirus-3; format: functional
Echovirus [8] = assay: In vitro activity against echovirus-4; format: functional
Echovirus [9] = assay: In vitro activity against echovirus-9 (Barty); format: functional
Enterovirus C [10] = assay: In vitro activity against coxsackie A- 4; format: functional
Enterovirus C [11] = assay: In vitro activity against polioviurs-1 (Mahoney); format: functional
Enterovirus C [12] = assay: In vitro activity against polioviurs-2 (Lansing); format: functional
Enterovirus [13] = assay: Estimation by using phi 21 in combination with log P of compound 13 determined via RPHPLC-retention time procedure; format: functional
Method in brief: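 Values estimated by adding substituent π constants to the measured log P of a reference analogue. That reference log P came from reversed-phase HPLC retention times, with mobile phase at pH 7.4 and n = 3.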

Enterovirus [14] = assay: In vitro anti-rhinovirus activity was measured as mean MIC for five serotypes, HRV-1A, -2, -22, -41, and -50; format: functional
Method in brief: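 Mean of plaque-reduction-assay MICs across five rhinovirus serotypes (HRV-1A, -2, -22, -41, -50), chosen to represent a range of sensitivity to this compound class.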

Enterovirus [15] = assay: Minimum inhibitory concentration against rhinovirus serotype 15; format: functional
Method in brief: (§2)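 Rhinovirus minimum inhibitory concentration (MIC) determined in a plaque reduction assay in cell culture, testing each serotype separately.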

Enterovirus [16] = assay: Minimum inhibitory concentration against rhinovirus serotype 1A; format: functional; method in brief: as §2
Enterovirus [17] = assay: Minimum inhibitory concentration against rhinovirus serotype 1B.; format: functional; conditions: Enterovirus; read-out: MIC; method in brief: as §2
Enterovirus [18] = assay: Minimum inhibitory concentration against rhinovirus serotype 21.; format: functional; method in brief: as §2
Enterovirus [19] = assay: Minimum inhibitory concentration against rhinovirus serotype 30; format: functional; method in brief: as §2
Enterovirus [20] = assay: Minimum inhibitory concentration against rhinovirus serotype 41; format: functional; method in brief: as §2
Enterovirus [21] = assay: Minimum inhibitory concentration against rhinovirus serotype 50; format: functional; method in brief: as §2
Enterovirus [22] = assay: Minimum inhibitory concentration against rhinovirus serotype 67; format: functional; conditions: Enterovirus; read-out: MIC; method in brief: as §2
Enterovirus [23] = assay: Minimum inhibitory concentration against rhinovirus serotype 86; format: functional; method in brief: as §2
Enterovirus [24] = assay: Concentration required to inhibit 80 percent rhinovirus cell culture; format: functional
Method in brief: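 MIC80 is the concentration that inhibits 80% of the rhinovirus serotypes tested. It is derived from per-serotype MICs measured by plaque reduction assay.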

Coxsackievirus [25] = assay: In vitro activity against coxsackie A- 9; format: functional
Echovirus [26] = assay: In vitro activity against echovirus-30
Echovirus [27] = assay: In vitro activity against echovirus-12
Coxsackievirus [28] = assay: In vitro activity against coxsackie A- 21
Echovirus [29] = assay: In vitro activity of the compound against echovirus-12
Enterovirus [30] = assay: as §1; format: functional
Enterovirus [31] = assay: Minimum inhibitory concentration against rhinovirus serotype 89; format: functional; method in brief: as §2
Enterovirus [32] = assay: Minimum inhibitory concentration against rhinovirus serotype 1B; format: functional; method in brief: as §2
Enterovirus [33] = assay: Minimum inhibitory concentration against rhinovirus serotype 6.; format: functional; method in brief: as §2

SMILES | MIC (Enterovirus [14]) | MIC (Enterovirus [15]; Enterovirus, read-out: MIC) | MIC (Enterovirus [16]) | MIC (Enterovirus [17]) | MIC (Enterovirus [18]; Enterovirus, read-out: MIC) | MIC (Enterovirus [19]; Enterovirus, read-out: MIC) | MIC (Enterovirus [20]) | MIC (Enterovirus [21]) | MIC (Enterovirus [22]) | MIC (Enterovirus [23]) | MIC80 (Enterovirus [24]) | MIC (Enterovirus [30]) | MIC (Enterovirus [18]) | MIC (Enterovirus [31]) | further results
Cc1cc(CCCCCOc2c(Cl)cc(C3=NCCO3)cc2C(C)(C)C)on1 | – | – | – | – | – | – | – | – | – | – | – | – | – | – | MIC (Enterovirus [1]): 12.4 µM (≈ 5.02 µg/mL)
Cc1cc(CCCCCOc2c(Cl)cc(C3=NCCO3)cc2Cl)on1 [WIN-54954] | 0.7 µM (≈ 0.268 µg/mL) | 0.3 µM (≈ 0.115 µg/mL) | 0.02 µM (≈ 0.00767 µg/mL) | 0.2 µM (≈ 0.0767 µg/mL) | 0.3 µM (≈ 0.115 µg/mL) | 0.09 µM (≈ 0.0345 µg/mL) | 0.9 µM (≈ 0.345 µg/mL) | 2.6 µM (≈ 0.997 µg/mL) | 0.02 µM (≈ 0.00767 µg/mL) | 0.02 µM (≈ 0.00767 µg/mL) | 0.3 µM (≈ 0.115 µg/mL) | – | – | – | MIC (Coxsackievirus [2]): 4.8 µM (≈ 1.84 µg/mL); MIC (Coxsackievirus [3]): 0.21 µM (≈ 0.0805 µg/mL); MIC (Coxsackievirus [4]): 8.6 µM (≈ 3.3 µg/mL); MIC (Coxsackievirus [5]): 0.13 µM (≈ 0.0498 µg/mL); MIC (Echovirus [6]): 1.4 µM (≈ 0.537 µg/mL); MIC (Echovirus [7]): 0.18 µM (≈ 0.069 µg/mL); MIC (Echovirus [8]): 0.39 µM (≈ 0.149 µg/mL); MIC (Echovirus [9]): 2.6 µM (≈ 0.997 µg/mL); MIC (Enterovirus C [10]): 1.4 µM (≈ 0.537 µg/mL); MIC (Enterovirus C [11]): 0.65 µM (≈ 0.249 µg/mL); MIC (Enterovirus C [12]): 0.55 µM (≈ 0.211 µg/mL); MIC (Enterovirus [13]): 0.7 µM; MIC (Coxsackievirus [25]): 13.2 µM (≈ 5.06 µg/mL); MIC (Echovirus [26]): 0.08 µM (≈ 0.0307 µg/mL); MIC (Echovirus [27]): 16.2 µM (≈ 6.21 µg/mL); MIC (Coxsackievirus [28]): 0.008 µM (≈ 0.00307 µg/mL); MIC (Echovirus [29]): 0.03 µM (≈ 0.0115 µg/mL)
Cc1cc(CCCCCOc2c(Br)cc(C3=NCCO3)cc2[N+](=O)[O-])on1 | 1.16 µM (≈ 0.508 µg/mL) | 0.5 µM (≈ 0.219 µg/mL) | 0.1 µM (≈ 0.0438 µg/mL) | 0.3 µM (≈ 0.131 µg/mL) | 0.5 µM (≈ 0.219 µg/mL) | 0.2 µM (≈ 0.0877 µg/mL) | 1.6 µM (≈ 0.701 µg/mL) | 0.2 µM (≈ 0.0877 µg/mL) | – | – | 0.7 µM (≈ 0.307 µg/mL) | 1.2 µM (≈ 0.526 µg/mL) | 0.6 µM (≈ 0.263 µg/mL) | 0.03 µM (≈ 0.0131 µg/mL) | MIC (Enterovirus [32]): 0.7 µM (≈ 0.307 µg/mL)
Cc1cc(CCCCCOc2c(Cl)cc(C3=NCCO3)cc2C(F)(F)F)on1 | 0.54 µM (≈ 0.225 µg/mL) | 0.4 µM (≈ 0.167 µg/mL) | 0.2 µM (≈ 0.0834 µg/mL) | – | – | 0.2 µM (≈ 0.0834 µg/mL) | 0.8 µM (≈ 0.333 µg/mL) | 0.2 µM (≈ 0.0834 µg/mL) | 1 µM (≈ 0.417 µg/mL) | 1.3 µM (≈ 0.542 µg/mL) | 1.3 µM (≈ 0.542 µg/mL) | 0.5 µM (≈ 0.208 µg/mL) | – | 0.05 µM (≈ 0.0208 µg/mL) | –
Cc1cc(CCCCCOc2c(Br)cc(C3=NCCO3)cc2Br)on1 | 0.63 µM (≈ 0.297 µg/mL) | – | 0.1 µM (≈ 0.0472 µg/mL) | – | 0.3 µM (≈ 0.142 µg/mL) | 0.4 µM (≈ 0.189 µg/mL) | 2.1 µM (≈ 0.992 µg/mL) | – | – | – | 1.3 µM (≈ 0.614 µg/mL) | 0.6 µM (≈ 0.283 µg/mL) | – | – | MIC (Enterovirus [15]): 0.04 µM and 0.1 µM; MIC (Enterovirus [19]): 0.2 µM (≈ 0.0944 µg/mL)
Cc1cc(CCCCCOc2c(C)cc(C3=NCCO3)cc2C)on1 | 0.78 µM (≈ 0.267 µg/mL) | 0.4 µM (≈ 0.137 µg/mL) | 0.02 µM (≈ 0.00685 µg/mL) | – | 0.7 µM (≈ 0.24 µg/mL) | 0.2 µM (≈ 0.0685 µg/mL) | 1.6 µM (≈ 0.548 µg/mL) | 0.2 µM (≈ 0.0685 µg/mL) | – | 0.05 µM (≈ 0.0171 µg/mL) | 1.3 µM (≈ 0.445 µg/mL) | 0.8 µM (≈ 0.274 µg/mL) | 0.5 µM (≈ 0.171 µg/mL) | – | MIC (Enterovirus [33]): 1.2 µM (≈ 0.411 µg/mL); MIC (Enterovirus [33]; Enterovirus, read-out: MIC): 2.4 µM (≈ 0.822 µg/mL)
